Results reported in ChEMBL document CHEMBL3877264, “Quinolidene-rhodanine conjugates: Facile synthesis and biological evaluation” (Eur J Med Chem, 2017).
≈ marks a conversion by molar mass, not a printed value.

Experiments:
[1] = Cytotoxicity against human THP1 cells measured after 48 hrs by MTT assay; type: toxicity, cell-based, THP-1
Summary of the method: (§1)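 MTT assay with 48 h compound exposure. THP-1 macrophages made by 24 h PMA treatment. Each concentration tested in triplicate in one experiment. % cytotoxicity = (control−test)/(control−blank)×100, with control = cells + DMSO and blank = medium without cells. IC50 from % survival versus concentration plots.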

[2] = Cytotoxicity against […]-differentiated human THP1 cells measured after 48 hrs by MTT assay; type: toxicity, cell-based, THP-1; summary of the method: as §1
[3] = Cytotoxicity against human PANC1 cells measured after 48 hrs by MTT assay; type: toxicity, cell-based, PANC-1
[4] = Cytotoxicity against human HeLa cells measured after 48 hrs by MTT assay; type: toxicity, cell-based
[5] = Cytotoxicity against primary HUVEC measured after 48 hrs by MTT assay; type: toxicity, cell-based; conditions: human
[6] = Cytotoxicity against human A549 cells measured after 48 hrs by MTT assay; type: toxicity, cell-based
[7] = system: Mycobacterium tuberculosis; test: Growth inhibition of Mycobacterium tuberculosis H37Ra ATCC 25177 at dormant stage measured after 12 days by XTT dye based two fold dilution method; type: functional; conditions: H37Ra ATCC 25177, 288 h
Summary of the method: (§2)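 MTB H37Ra was grown in Dubos medium, then exposed in Mycobacterium pheli minimal medium (pH 6.6) to compounds dissolved in DMSO. The assay ended on day 8 (active) or day 12 (dormant). Viable cells were measured by XTT reduction menadione assay at 470 nm, blank-corrected, relative to vehicle control. Triplicates were expressed as mean ± SD. MIC came from dose-response curves.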

[8] = Selectivity index, ratio of GI50 for human PANC1 cells to MIC for Mycobacterium tuberculosis H37Ra ATCC 25177 at dormant stage; type: toxicity, cell-based, PANC-1; conditions: read-out: Selectivity Index
Summary of the method: (§3)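 SI is the cell-line GI50 divided by the dormant-stage mycobacterial MIC. […] THP-1 macrophages were PMA-differentiated for 24 h.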

[9] = system: Mycobacterium tuberculosis; test: Growth inhibition of Mycobacterium bovis BCG ATCC 35743 at active stage measured after 8 days by nitrate reductase dye based two fold dilution method; type: functional; conditions: BCG str. ATCC 35743, 192 h
Summary of the method: (§4)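 M. bovis BCG was grown in Dubos medium and assayed in Mycobacterium pheli minimal medium (pH 6.6), with compounds from DMSO stocks. Incubation lasted 8 days for active and 12 days for dormant cultures. Viability was read by nitrate reductase at 540 nm against cell-free blanks, with vehicle set as 100% growth. Primary screen was at 30, 10 and 3 µg/ml, in triplicate, mean ± SD. MIC was taken from dose-response curves.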

[10] = Selectivity index, ratio of GI50 for human A549 cells to MIC for Mycobacterium tuberculosis H37Ra ATCC 25177 at dormant stage; type: toxicity, cell-based; conditions: read-out: Selectivity Index; summary of the method: as §3
[11] = Selectivity index, ratio of GI50 for HUVEC to MIC for Mycobacterium tuberculosis H37Ra ATCC 25177 at dormant stage
[12] = Selectivity index, ratio of GI50 for […]-differentiated human THP1 cells to MIC for Mycobacterium tuberculosis H37Ra ATCC 25177 at dormant stage; type: toxicity, cell-based, THP-1; conditions: read-out: Selectivity Index; summary of the method: as §3
[13] = system: Mycobacterium tuberculosis; test: Growth inhibition of Mycobacterium bovis BCG ATCC 35743 at dormant stage measured after 12 days by nitrate reductase dye based two fold dilution method; type: functional; conditions: BCG str. ATCC 35743, 288 h; summary of the method: as §4
[14] = Selectivity index, ratio of GI50 for HUVEC to MIC for Mycobacterium bovis BCG ATCC 35743 at dormant stage; conditions: pooled result: one value given for 6 cell lines, strains, targets or settings; summary of the method: as §3
[15] = system: Mycobacterium tuberculosis; test: Growth inhibition of Mycobacterium tuberculosis H37Ra ATCC 25177 at active stage measured after 8 days by XTT dye based two fold dilution method; type: functional; conditions: H37Ra ATCC 25177, 192 h; summary of the method: as §2
[16] = Selectivity index, ratio of GI50 for human THP1 cells to MIC for Mycobacterium tuberculosis H37Ra ATCC 25177 at dormant stage; type: toxicity, cell-based, THP-1; conditions: read-out: Selectivity Index; summary of the method: as §3
[17] = Selectivity index, ratio of GI50 for human HeLa cells to MIC for Mycobacterium tuberculosis H37Ra ATCC 25177 at dormant stage; type: toxicity, cell-based; conditions: read-out: Selectivity Index; summary of the method: as §3

CC(=O)O[C@H]1C(=O)[C@@]2(C)[C@H]([C@H](OC(=O)c3ccccc3)[C@]3(O)C[C@H](OC(=O)[C@H](O)[C@@H](NC(=O)c4ccccc4)c4ccccc4)C(C)=C1C3(C)C)[C@]1(OC(C)=O)CO[C@@H]1C[C@@H]2O [PACLITAXEL]
GI50 at 48 h [1]: 5.7 µg/mL (≈ 6.68 µM) | GI50 at 48 h [2]: > 100 µg/mL | GI50 at 48 h [3]: 5.8 µg/mL (≈ 6.79 µM) | GI50 at 48 h [4]: 0.08 µg/mL (≈ 0.0937 µM) | GI50 at 48 h [5]: > 10 µg/mL | GI50 at 48 h [6]: 0.04 µg/mL (≈ 0.0468 µM)

CO[C@H]1/C=C/O[C@@]2(C)Oc3c(C)c(O)c4c(O)c(c(/C=N/N5CCN(C)CC5)c(O)c4c3C2=O)NC(=O)/C(C)=C\C=C\[C@H](C)[C@H](O)[C@@H](C)[C@@H](O)[C@@H](C)[C@H](OC(C)=O)[C@@H]1C [RIFAMPIN]
IC50 [7]: 0.0019 µg/mL (≈ 0.00231 µM) | IC90 [7]: 0.02 µg/mL (≈ 0.0243 µM) | selectivity ratio [8]: 2500 | IC90 [9]: 0.0151 µg/mL (≈ 0.0183 µM) | selectivity ratio [10]: 2500 | Selectivity Index [11]: 2500 | selectivity ratio [12]: 2500 | IC50 [13]: 0.0043 µg/mL (≈ 0.00523 µM) | IC90 [13]: 0.0173 µg/mL (≈ 0.021 µM) | Selectivity Index [14]: 2500 | IC50 [15]: 0.0021 µg/mL (≈ 0.00255 µM) | IC90 [15]: 0.028 µg/mL (≈ 0.034 µM) | selectivity ratio [16]: 2500 | selectivity ratio [17]: 2500
